GRIN3A LBD mod: modulators (binders) of human NR3A ligand-binding domain | AID 1259313 | Tm shift relative to glycine control, % at 25 µM | NR3A LBD differential scanning fluorimetry, Tm shift; 0% = protein alone, 100% = glycine-bound protein | 2.5% of 340,000 active;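 active means melting temperature shift of at least 10% of the positive control shift, at one fixed dose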
NS3 helicase inh: inhibitors of Hepatitis C virus NS3 helicase | NS3 helicase DNA unwinding, Cy5 molecular beacon fluorescence | inhibition, % at 10.9 µM | 0.56% of 290,000 active | AID 1800;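 active means inhibition above the mean of all tested compounds plus 3 SD, set per campaign, cut at about 35% in these data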;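 further: 0% = DMSO wells and 100% = thioflavine S control wells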
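Test system: hepatitis C virus NS3 helicase domain fragment enzyme. Also added: annealed dual-labelled DNA beacon duplex, ATP-started. Timing: 60 min unwinding reaction at 25 °C after ATP addition. Technique: Cy5 fluorescence. Measure: % inhibition of unwinding.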
DNA FID counter: fluorescent intercalator displacement, NS3 helicase counter-screen; AID 1845; 0.17% of 290,000 active; inhibition, % at 7.9 µM; DNA fluorescent intercalator displacement, fluorescence; in the data active means inhibition above about 37%;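 further: 0% = vehicle and 100% = reference compound; higher means more ethidium bromide displaced from hairpin DNA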
EBNA-1 inhibitor: blocks EBNA-1 binding to DNA; 0.34% of 300,000 active; EBNA-1 DNA binding, fluorescence polarization; inhibition, % at 14.8 µM; in the data active means inhibition above about 28%
ZTA counter: blocks Epstein-Barr virus ZTA, an EBNA-1 counter-screen; 0.15% of 320,000 active; inhibition, % at 11 µM; ZTA-DNA binding, fluorescence polarization; in the data active means inhibition above about 33%
Target sequence (P03206 whole entry, looked up): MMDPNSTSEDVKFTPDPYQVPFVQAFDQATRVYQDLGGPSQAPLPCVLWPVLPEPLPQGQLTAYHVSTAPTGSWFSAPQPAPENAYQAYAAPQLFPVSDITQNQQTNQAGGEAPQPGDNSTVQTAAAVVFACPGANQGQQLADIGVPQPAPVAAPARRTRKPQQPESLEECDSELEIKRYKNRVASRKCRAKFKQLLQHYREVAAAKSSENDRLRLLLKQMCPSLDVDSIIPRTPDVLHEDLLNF
FGF22 binding: binders of recombinant human FGF22 by thermal shift; SYPRO orange fluorescence; percent of sucrose octasulfate shift, DMSO zero; 1.5% of 340,000 active; activity (Tm shift, normalised), % at 9.99 µM;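 active means mean Tm shift, scaled 0 neutral to 100 positive control, at about 1.3% or above, every replicate too, limit read from the data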
Target sequence (Q9HCT0 whole entry, looked up): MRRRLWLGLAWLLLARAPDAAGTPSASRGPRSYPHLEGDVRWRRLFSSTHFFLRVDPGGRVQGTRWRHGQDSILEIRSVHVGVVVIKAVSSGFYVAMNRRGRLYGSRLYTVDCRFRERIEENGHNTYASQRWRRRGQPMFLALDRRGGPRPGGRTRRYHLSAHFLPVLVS
Active calls of the source: *; . = not tested or not shown. The list is not random: actives were taken first. Their share in the collection is about 3.6%.

SMILES	GRIN3A LBD mod	NS3 helicase inh	DNA FID counter	EBNA-1 inhibitor	ZTA counter	FGF22 binding
CCS(=O)(=O)N[C@H]1CC[C@@H](CC(=O)NCc2ccccn2)O[C@H]1CO	.	.	.	.	.	0
Cc1nn(-c2ccccc2)cc1/C=N/NC(=O)c1cccs1	20*	5	-13	3	9	0
Cc1ccc(S(=O)(=O)N2CCN(CC(=O)N/N=C\c3ccc(Cl)c([N+](=O)[O-])c3)CC2)cc1	-10	-15	-20	-4	-9	.
Cc1ccc(SCc2c(C(=O)N/N=C/c3ccc(C)o3)nnn2-c2nonc2N)cc1	.	.	.	.	.	0
C[C@H](CO)N1C[C@H](C)[C@@H](CN(C)C(=O)Nc2cccc3ccccc23)Oc2ccc(NS(=O)(=O)c3cccs3)cc2C1=O	.	.	.	.	.	0
Cc1cnc(NC(=O)CSc2ccc(Cl)cc2)s1	6	-5	-7	5	1	.
C[C@@H]1CN([C@H](C)CO)C(=O)c2cc(-c3ccccc3F)cnc2O[C@@H]1CN(C)Cc1cccc(F)c1	.	.	.	.	.	0
C[C@@H]1CN([C@H](C)CO)C(=O)c2cc(Br)cnc2O[C@H]1CN(C)C(=O)Nc1ccc(F)cc1	.	.	.	.	.	0
CC1(C)Cc2nc(NCCCO)c(C#N)cc2CO1	16*	0	3	8	11	.
COCCNC(=O)C[C@@H]1C[C@@H]2c3cc(NC(=O)CN(C)C)ccc3O[C@@H]2[C@@H](CO)O1	.	.	.	.	.	-1
CCOC(=O)c1nn(-c2ccc(Cl)cc2)c2nc(Nc3ccccc3)cc(=O)n12	-3	-5	-20	-3	-9	.
O=[N+]([O-])c1ccccc1/C=C/C=N/Nc1ccc(S(=O)(=O)Nc2ccc(Cl)cc2)cc1[N+](=O)[O-]	11*	-6	2	-3	-8	0
CC12CCC(C(=O)NCc3ccccc3)(OC1=O)C2(C)C (stereo not given)	1	8	-6	8	-4	.
COCCN(C(=O)CSc1nnc(-c2ccccc2F)n1C)c1c(N)n(Cc2ccccc2)c(=O)[nH]c1=O	-1	-2	-20	-1	3	43*
CN(C(=O)c1ccccc1C(=O)OCC(=O)NCc1ccccc1)C1CCCCC1	-2	0	-33	-8	-6	0
COc1ccc(N(C)S(=O)(=O)c2ccc(Cl)c(C(=O)NCCc3ccc(Cl)cc3)c2)cc1	-3	-4	-25	-9	-6	43*
COCC(=O)N(C)C[C@@H]1Oc2cc(-c3ccc(F)cc3)ccc2S(=O)(=O)N([C@@H](C)CO)C[C@H]1C	.	.	.	.	.	0
C[C@@H]1CCCCO[C@@H](CN(C)C(=O)c2ccncc2)[C@@H](C)CN([C@@H](C)CO)C(=O)c2cc(NC(=O)C3CCCCC3)ccc2O1	.	.	.	.	.	0
CC1CCCCC1NC(=O)/C(C#N)=C/c1ccc2c(c1)OCCO2 (stereo not given)	13*	0	-18	7	-12	.
Oc1c(C=C2N=c3ccccc3=N2)sc(=S)n1-c1ccc(F)cc1	9	7	0	-3	5	.
O=C(C1CCOCC1)N1[C@H](CO)[C@@H](c2ccccc2)C12CN(Cc1cccnc1)C2	.	.	.	.	.	0
CC(OC(=O)c1ccc(Cl)c([N+](=O)[O-])c1)C(=O)N1CCN(Cc2ccccc2)CC1 (stereo not given)	-1	.	.	.	17	0
COc1ccc(-c2nc3ccccc3s2)cc1	40*	2	-8	.	.	0
O=C1CCCC/C1=N\Nc1ccc(OCc2ccccc2)cc1	-12	12	-10	3	-29	1.5*
COc1ccc(CN(C)C[C@@H]2OCCCC[C@@H](C)Oc3ccc(NC(=O)CCCN(C)C)cc3C(=O)N([C@H](C)CO)C[C@H]2C)cc1	.	.	.	.	.	0
SMILES	GRIN3A LBD mod	NS3 helicase inh	DNA FID counter	EBNA-1 inhibitor	ZTA counter	FGF22 binding
CC(C)Nc1nc(-c2ccncc2)nc(-c2ccc(Cl)cc2)c1C#N	10*	5	-1	-12	12	0
CC(C)NC(=O)N(C)C[C@H]1Oc2c(NS(=O)(=O)c3ccc(F)cc3)cccc2C(=O)N([C@H](C)CO)C[C@H]1C	.	.	.	.	.	0
Cc1cc(-n2c(SCC(=O)Nc3ccc(F)c(F)c3)nc3n[nH]c(C)c3c2=N)ccc1Cl	26*	3	-13	-5	-3	0
COc1ccc(S(=O)(=O)N(C)C[C@@H]2Oc3c(NC(=O)c4cc(C)nn4C)cccc3C(=O)N([C@H](C)CO)C[C@@H]2C)cc1	.	.	.	.	.	1
COC(=O)Nc1ccc(S(=O)(=O)N2CCC(C)CC2)cc1	13*	3	-8	1	2	.
COc1ccc(-c2nn(CCC(=O)O)cc2CCC(=O)O)cc1	-1	5	2	1	-23	.
Nc1ccc(CSc2ccccc2)cc1	-3	.	.	.	.	43*
C[C@@H]1CN([C@H](C)CO)C(=O)c2cc(C#CC3CCCC3)cnc2O[C@@H]1CN(C)C(=O)Nc1ccccc1	.	.	.	.	.	0
CN(CC(=O)Nc1ccccc1Oc1ccccc1)Cc1ccccc1F	0	8	-14	2	-17	.
CNC(=O)N(O)C1N(/N=C/c2ccc(N(C)C)cc2)C(=S)SC1(C)C (stereo not given)	0	0	-6	5	5	0
Cc1ccc(S(=O)(=O)Oc2ccc(/C=C(/NC(=O)c3ccccc3)C(=O)NCC(=O)O)cc2)cc1	1	21	-28	1	-27	.
C[C@@H]1CN([C@H](C)CO)C(=O)Cc2cc(NC(=O)Nc3ccc4c(c3)OCO4)ccc2O[C@@H]1CN(C)S(=O)(=O)c1cccs1	.	.	.	.	.	0
CCOC(=O)[C@@H]1[C@H]2COc3cc(OC)ccc3[C@@H]2N2C(=O)N(c3ccc(F)cc3)C(=O)[C@]12C	-2	-13	-37	8	15	44*
Clc1cccc(Nc2nc(-c3ccncc3)cs2)c1	31*	-13	-1	0	-26	43
O=C(Nc1nc(-c2ccccn2)cs1)c1ccc(-c2ccccc2F)o1	12*	.	.	.	-23	0
COc1ccc(NC(=O)N(C)C[C@H]2Oc3ccc(NS(=O)(=O)c4ccccc4)cc3C(=O)N([C@H](C)CO)C[C@H]2C)cc1	.	.	.	.	.	0
N/C(=N\OC(=O)c1ccccc1Br)c1ccc([N+](=O)[O-])cc1	11*	0	4	9	0	0
COc1ccc(-c2csc(Nc3ccc(S(=O)(=O)Nc4cc(OC)nc(OC)n4)cc3)n2)cc1	10	-8	-12	4	12	.
CCOP(=O)(OCC)c1nc(-c2ccc(Cl)cc2)oc1NCc1ccccc1	-5	-10	-25	0	3	43*
CCCCNC(=O)CN1C(=O)COc2ccc(S(=O)(=O)N3CCCCCC3)cc21	2	-3	-33	-14	0	0

Screening results as filed in PubChem BioAssay.
